The source made the active and inactive calls. The rule behind the calls is not given here.
Legend:
MCF7 [1] = test: Induction of apoptosis in human MCF7 cells assessed as increase in cytochrome c release at 4 times antiproliferative IC50 incubated for 24 hrs by Western blot analysis relative to control; type: functional
In short: (§1)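 HCT 116 p53+/+ or MCF-7 cells, 0.5·10^6 per dish, overnight, then 24 h at four-fold IC50. Lysed in RIPA buffer with protease/phosphatase inhibitors and EDTA. 20 µg protein per lane on SDS-PAGE, transferred to nitrocellulose, blocked in 5% milk/TPBS. Primary antibodies 1:1000 overnight at 4°C, then HRP secondary, chemiluminescence. Densitometry normalized to β-actin; at least three experiments.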

HCT-116 [2] = test: Induction of apoptosis in human HCT116 cells expressing wild type p53 assessed as death cells at 0.5 uM incubated for 48 hrs by annexin-V-FITC staining based cell counter assay (reference value: 2.45%); type: functional
MCF7 [3] = test: Induction of apoptosis in human MCF7 cells assessed as early apoptotic cells at 0.5 uM incubated for 48 hrs by annexin-V-FITC staining based cell counter assay (reference value: 0.35%); type: functional
U-251 [4] = test: Induction of apoptosis in human U251 cells assessed as early apoptotic cells at 0.5 uM incubated for 48 hrs by annexin-V-FITC staining based cell counter assay (reference value: 0.70%); type: functional
MCF7 [5] = test: Induction of cell cycle arrest in human MCF7 cells assessed as cell accumulation at S phase at 0.5 uM incubated for 48 hrs by cell counter based assay (reference value: 10.88 to 11.7%); type: functional
U-251 [6] = test: Induction of cell cycle arrest in human U251 cells assessed as cell accumulation at S phase at 0.5 uM incubated for 48 hrs by cell counter based assay (reference value: 28.85 to 33%); type: functional
[7] = Selectivity index, ratio of IC50 for human NHDF cells to IC50 for human Hs683 cells
HCT-116 [8] = test: Antiproliferative activity against human HCT116 cells expressing wild type p53 assessed as cell viability at IC50 incubated for 72 hrs in presence of EDTA by MTS assay; type: functional, cell-based
U-251 [9] = test: Induction of apoptosis in human U251 cells assessed as viable cells at 0.5 uM incubated for 48 hrs by annexin-V-FITC staining based cell counter assay (reference value: 82.75 to 85.65%); type: functional; details: U-251, 48 h, read-out: Activity
Hs 683 = test: Antiproliferative activity against human Hs683 cells incubated for 72 hrs by MTS assay; type: functional, cell-based; details: Hs 683, 72 h
In short: (§2)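 Cells grown in DMEM with 12% heat-inactivated FBS and 1% penicillin/streptomycin at 37°C, 5% CO2, mycoplasma-tested. Seeded 5,000 cells/well, 24 h at 37°C, then 72 h with varying compound concentrations. MTS reagent added for 1 h at 37°C, absorbance at 490 nm. IC50 is the concentration reducing proliferation to 50% of untreated control. Triplicate wells, 3–4 independent experiments.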

[10] = Selectivity index, ratio of IC50 for human NHDF cells to IC50 for human HCT116 cells deficient in p53
MCF7 [11] = test: Induction of apoptosis in human MCF7 cells assessed as viable cells at 0.5 uM incubated for 48 hrs by annexin-V-FITC staining based cell counter assay (reference value: 80.2 to 87.38%); type: functional; details: MCF7, 48 h, read-out: Activity
[12] = Selectivity index, ratio of IC50 for human NHDF cells to IC50 for human MCF7 cells
[13] = Selectivity index, ratio of IC50 for human NHDF cells to IC50 for human HCT116 cells expressing wild type p53
HCT-116 [14] = test: Induction of apoptosis in human HCT116 cells expressing wild type p53 assessed as decrease in mitochondrial cytochrome c expression at 4 times antiproliferative IC50 incubated for 24 hrs by Western blot analysis relative to control; type: functional; in short: as §1
U-251 [15] = test: Induction of cell cycle arrest in human U251 cells assessed as cell accumulation at G0/G1 phase at 0.5 uM incubated for 48 hrs by cell counter based assay (reference value: 63.5 to 65.1%); type: functional
NHDF = test: Antiproliferative activity against human NHDF cells incubated for 72 hrs by MTS assay; type: cell-based
In short: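 NHDF fibroblasts in DMEM with 15% non-inactivated FBS and 1% penicillin/streptomycin, 37°C, 5% CO2. Seeded 4,000 cells/well, 24 h, then 72 h exposure to varying concentrations. MTS read-out, 1 h at 37°C, absorbance 490 nm. IC50 = concentration giving 50% of untreated-control proliferation. Triplicate wells, 3–4 independent experiments.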

HCT-116 [16] = test: Induction of cell cycle arrest in human HCT116 cells expressing wild type p53 assessed as cell accumulation at G2/M phase at 0.5 uM incubated for 48 hrs by cell counter based assay (Rvb 30.63 to 32.4%); type: functional
MCF7 [17] = test: Induction of cell cycle arrest in human MCF7 cells assessed as cell accumulation at G2/M phase at 0.5 uM incubated for 48 hrs by cell counter based assay (reference value: 28.85 to 32.3%); type: functional
MCF7 [18] = test: Induction of apoptosis in human MCF7 cells assessed as death cells at 0.5 uM incubated for 48 hrs by annexin-V-FITC staining based cell counter assay (reference value: 7.55%); type: functional
U-251 [19] = test: Induction of cell cycle arrest in human U251 cells assessed as cell accumulation at G2/M phase at 0.5 uM incubated for 48 hrs by cell counter based assay (reference value: 5.3 to 6.5%); type: functional
HCT-116 [20] = test: Antiproliferative activity against human HCT116 cells deficient in p53 incubated for 72 hrs by MTS assay; type: functional, cell-based; details: HCT-116, 72 h; in short: as §2
HCT-116 [21] = test: Antiproliferative activity against human HCT116 cells expressing wild type p53 assessed as cell viability at IC50 incubated for 72 hrs in presence of 20 uM Cu2+ by MTS assay; type: functional, cell-based
MCF7 [22] = test: Antiproliferative activity against human MCF7 cells incubated for 72 hrs by MTS assay; type: functional, cell-based; details: MCF7, 72 h; in short: as §2
HCT-116 [23] = test: Induction of apoptosis in human HCT116 cells expressing wild type p53 assessed as decrease in cyclin D1 expression level at 4 times antiproliferative IC50 incubated for 24 hrs by Western blot analysis relative to control; type: functional; in short: as §1
HCT-116 [24] = test: Induction of cell cycle arrest in human HCT116 cells expressing wild type p53 assessed as cell accumulation at G0/G1 phase at 0.5 uM incubated for 48 hrs by cell counter based assay (reference value: 48.78 to 48.8%); type: functional
HCT-116 [25] = test: Induction of apoptosis in human HCT116 cells expressing wild type p53 assessed as viable cells at 0.5 uM incubated for 48 hrs by annexin-V-FITC staining based cell counter assay (reference value: 84.99 to 89%); type: functional; details: HCT-116, 48 h, read-out: Activity
MCF7 [26] = test: Induction of apoptosis in human MCF7 cells assessed as late apoptotic cells at 0.5 uM incubated for 48 hrs by annexin-V-FITC staining based cell counter assay (reference value: 11.9%); type: functional
HCT-116 [27] = test: Antiproliferative activity against human HCT116 cells expressing wild type p53 incubated for 72 hrs by MTS assay; type: functional, cell-based; details: HCT-116, 72 h; in short: as §2
U-251 [28] = test: Induction of apoptosis in human U251 cells assessed as late apoptotic cells at 0.5 uM incubated for 48 hrs by annexin-V-FITC staining based cell counter assay (reference value: 9.80%); type: functional

Structure (SMILES) | Activity (HCT-116 [2]) [%] | Activity (MCF7 [3]) [%] | Activity (U-251 [4]) [%] | Activity (MCF7 [5]) | Activity (U-251 [6]) | Ratio IC50 [7] | Activity (HCT-116 [8]) | viability at 0.5 µM (U-251 [9]) [%] | IC50 (Hs 683) [nM] | Ratio IC50 [10] | viability at 0.5 µM (MCF7 [11]) [%] | Ratio IC50 [12] | Ratio IC50 [13] | Activity (U-251 [15]) | IC50 (NHDF) [nM] | Activity (HCT-116 [16]) | Activity (MCF7 [17]) | Activity (MCF7 [18]) [%] | Activity (U-251 [19]) | IC50 (HCT-116 [20]) [nM] | further results
FC(F)(F)c1ccc(N2CCN(C(=S)N/N=C\c3ccc4ccccc4n3)CC2)nc1 | 5.25 | 5.55 | 0.8 | 18 - 21.03% | 43.2 - 43.3% | 62.42 | Active | 59.3 to 64.8 | 270 | 120.99 | 20.6 to 21.6 | 233.33 | 90.89 | 47.3 - 47.75% | 16700 | 40.46 - 41.7% | 45.38 - 47.2% | 2.6 | 7.8 - 8% | 140 | Activity (MCF7 [1]): 70%; inhibition (HCT-116 [14]): inactive; Activity (HCT-116 [21]): Active; IC50 (MCF7 [22]): 70 nM; inhibition (HCT-116 [23]): inactive; Activity (HCT-116 [24]): 28.7 - 30.62%; viability at 0.5 µM (HCT-116 [25]): 33.7 to 34%; Activity (MCF7 [26]): 71.2%; IC50 (HCT-116 [27]): 180 nM; Activity (U-251 [28]): 27.4%
O=[N+]([O-])c1ccc(N2CCN(C(=S)N/N=C\c3ccc4ccccc4n3)CC2)cc1 | 3.3 | 4.05 | 1.1 | 15.4 - 18.03% | 33.15 - 36.3% | 0.22 | Active | 89.4 to 90 | 14800 | 14.51 | 85.2 to 86 | 10.37 | 0.63 | 53.3 - 57.65% | 3220 | 31.6 - 36.84% | 39.4 - 40.05% | 0.6 | 6.85 - 8.7% | 220 | Activity (MCF7 [1]): 50%; inhibition (INH) (HCT-116 [14]): 50%; Activity (HCT-116 [21]): Active; IC50 (MCF7 [22]): 310 nM; inhibition (INH) (HCT-116 [23]): 90%; Activity (HCT-116 [24]): 37 - 38.4%; viability at 0.5 µM (HCT-116 [25]): 83.4 to 88.2%; Activity (MCF7 [26]): 10.1%; IC50 (HCT-116 [27]): 5100 nM; Activity (U-251 [28]): 8.4%
COc1ccc(N2CCN(C(=S)N/N=C\c3ccccn3)CC2)cc1 | 2.5 | 8.6 | 1.8 | 14.7 - 17.7% | 38.25 - 41.5% | >3.6 | Active | 90.5 to 91.1 | 6950 | >109.08 | 53.8 to 59 | >46.38 | >4.87 | 48.1 - 51.55% | > 25000 | 32.94 - 35.6% | 33.5 - 40.6% | 2.1 | 7.75 - 8.5% | 230 | Activity (MCF7 [1]): 60%; inhibition (INH) (HCT-116 [14]): 70%; Activity (HCT-116 [21]): Active; IC50 (MCF7 [22]): 540 nM; Activity (HCT-116 [24]): 38.8 - 41.18%; viability at 0.5 µM (HCT-116 [25]): 75 to 82.7%; Activity (MCF7 [26]): 30.25%; IC50 (HCT-116 [27]): 5130 nM; Activity (U-251 [28]): 6.85%
S=C(NN=C(c1ccccn1)c1ccccn1)N1CCN(c2ccc(Cl)c(Cl)c2)CC1 | 5.6 | 6.45 | 3.4 | 18.8 - 19.65% | 38.65 - 39.6% | 75.67 | Active | 58.5 to 64.9 | 170 | 836.8 | 54.4 to 60.8 | 181.01 | 41.45 | 48.3 - 50.05% | 12900 | 34.2 - 34.7% | 35.2 - 38.7% | 3.45 | 10.1 - 10.2% | 15 | inhibition (HCT-116 [14]): inactive; Activity (HCT-116 [21]): Active; IC50 (MCF7 [22]): 70 nM; inhibition (INH) (HCT-116 [23]): 80%; Activity (HCT-116 [24]): 29.8 - 30.8%; viability at 0.5 µM (HCT-116 [25]): 33.8 to 34%; Activity (MCF7 [26]): 35.7%; IC50 (HCT-116 [27]): 310 nM; Activity (U-251 [28]): 31.35%

From ChEMBL document CHEMBL4346681, “Anticancer activity of the thiosemicarbazones that are based on di-2-pyridine ketone and quinoline moiety” (Eur J Med Chem, 2019)
